hiPSC survival: hiPSC single-cell survival enhancement; ATPlite luminescence; 100% = ROCK inhibitor wells, 0% = DMSO; survival enhancement, % at 20 µM; 0.044% of 360,000 active; AID 602274; in the data active means survival enhancement above about 18%;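 further: cells exposed to compounds for 16 hours before the ATP read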
Gli-Sufu block: antagonists of Gli-Sufu signaling | Sufu-KO-LIGHT fibroblasts, Gli luciferase reporter luminescence | inhibition, % at 5 µM | 0.74% of 340,000 active | AID 588413;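 active means inhibition above about 55%, limit read from the data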;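 further: 0% = DMSO-treated cells and 100% = wells with medium but no cells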
Lipid droplet: modulators of hepatic lipid droplet formation; AML12 mouse hepatocytes, oleate lipid droplets, BODIPY imaging; 0.4% of 240,000 active; inhibition, % at 6.5 µM;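 active means lipid droplet intensity inhibited by at least 50%, with more than 500 cells counted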
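System: AML12 hepatocytes (mouse). Probe or stimulus: oleic acid at 100 µM to induce lipid droplet formation. Times: overnight treatment with compound plus oleate. Detection: Image-based BODIPY and DAPI two-channel analysis. Evaluation: percent inhibition of filter-corrected integrated lipid droplet intensity per well.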
Jurkat NFkB inh: lowers PMA/ionomycin-induced NF-kB signal in Jurkat cells; PMA/ionomycin-induced NF-kB luciferase reporter, luminescence; inhibition, % at 4 µM; 0.53% of 330,000 active; in the data active means inhibition above about 50%
TAG inh: inhibitors of triacylglycerol accumulation | inhibition, % at 12.5 µM | AID 651582 | H9c2 cells, Nile Red lipid (TAG) fluorescence; cells loaded with 200 µM oleic acid | 0.66% of 230,000 active;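 active means pattern-corrected inhibition of lipid staining of at least 50% with the nuclear-stain viability signal not falling by more than 50%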;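 further: 0% = DMSO wells and 100% = triacsin C control wells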
697 NFkB inh: lowers PMA/ionomycin-induced NF-kB signal in 697 B cells. 697 B-cell NF-kB luciferase reporter, 16 h. 0.33% of 330,000 active. inhibition, % at 4 µM; in the data active means inhibition above about 35%
Hep lipid conf: confirmation of inhibitors of hepatic lipid droplet formation; shares compounds with Lipid droplet; AML12 mouse hepatocytes, BODIPY lipid droplet imaging; droplets induced with 100 µM oleic acid; inhibition, % at 5.2 µM; 65% of 870 active;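 active means inhibition of lipid droplet metric at least 50%, with more than 300 cells in each of four replicates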;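 further: plate controls were DMSO with oleic acid for no effect and 5 µM Triacsin-C for full effect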
AML12 cytotox: counter-screen for cytotoxicity in AML12 mouse hepatocytes; shares compounds with Lipid droplet; DAPI nuclear morphology cytotoxicity imaging; hits give high values; cells fed 100 µM oleate overnight; z-score at 5 µM; 3% of 870 active; AID 463200; in the data active means z-score above about 6.3;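 further: compound exposure lasted overnight at 37 °C before fixation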
AML12 tox conf: confirmation of cytotoxicity in AML12 mouse hepatocytes | shares compounds with Lipid droplet | AML12 mouse hepatocyte viability, ATP luminescence; cells loaded with 100 µM oleic acid | cytotoxicity, % at 50 µM | 530 tested, under 10 active;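 active means cytotoxicity above 50% in each of four replicates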;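 further: compound exposure lasted overnight at 37 °C before the ATP read; 0% = DMSO-treated cells and 100% = wells with no cells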
The depositor's hits bear a star; nt = no result shown. The list is not random: actives were taken first. Their share in the collection is about 1.8%.

SMILES	hiPSC survival	Gli-Sufu block	Lipid droplet	Jurkat NFkB inh	TAG inh	697 NFkB inh	Hep lipid conf	AML12 cytotox	AML12 tox conf
C=CCN1C(=O)c2ccccc2Sc2ccc(C(=O)NCC(OC)OC)cc21	0	4	55*	-1	nt	-11	34	-0.91	nt
O=C(Cc1ccccc1F)Nc1nc(-c2cccs2)cs1	3	-34	46	-61	43	-114	nt	nt	nt
Cc1nn(-c2ccccn2)c(C)c1Oc1ccccc1O	-1	4	nt	10	nt	-2	nt	nt	nt
COc1ccc(CCNC(=O)CCOc2cc(C)ccc2C)cc1OC	0	2	68*	10	34	-10	91*	-0.092	12
O=C(Oc1ccc(Cl)c2cccnc12)c1cccc([N+](=O)[O-])c1	2	-6	14	4	-1	-3	nt	nt	nt
COc1ccc(NC(=O)c2cc3n(n2)C(C(F)(F)F)CC(c2ccc4c(c2)OCO4)N3)cc1OC (stereo unspecified)	4	-4	-13	4	nt	12	nt	nt	nt
CCOc1ccc(CCNC(=O)CS(=O)Cc2nc(-c3ccc(OC)cc3)oc2C)cc1OCC (stereo unspecified)	0	4	76*	-11	nt	-58	81*	-0.47	11
CC(C)[C@H](NC(=O)OCc1ccccc1)C(=O)N[C@@H](Cc1c[nH]c2ccccc12)C(=O)O	-1	2	nt	4	12	12	nt	nt	nt
COc1ccccc1NC(=O)N1CCCC1C(=O)Nc1ccc2c(c1)OCO2 (stereo unspecified)	0	1	71*	-1	43	-1	71*	0.22	7
COc1ccc(C)cc1NC(=O)CCNS(=O)(=O)c1cccc(C(F)(F)F)c1	0	-8	55*	-14	nt	6	83*	0.18	6
COc1ccc(-c2cc(C(F)(F)F)nc(SCCC(=O)NCc3ccccc3)n2)cc1	8	1	62*	-13	-7	-15	-6	0.13	nt
CCOCCCNC(=S)Nc1ccc2nc3n(c(=O)c2c1)CCCCC3	1	2	2	3	4	14	nt	nt	nt
CC(C)c1ccc(OCc2cccc(C(=O)N/N=C/c3cccnc3)c2)cc1	-3	-148	-8	nt	nt	nt	nt	nt	nt
Cc1cc(F)ccc1NS(=O)(=O)c1c(C(=O)N2CCOCC2)c(C)n(C)c1C	0	-9	-24	8	nt	1	nt	nt	nt
C[C@H](CO)N1C[C@H](C)[C@@H](CN(C)C(=O)Nc2ccc3c(c2)OCO3)Oc2ccc(NC(=O)NC3CCCCC3)cc2C1=O	0	-10	nt	1	-1	9	nt	nt	nt
COc1ccc(C(=O)NC2CCCc3c2cnn3-c2cccc(C)c2C)o1 (stereo unspecified)	0	43	50*	0	nt	-230	88*	-0.19	7
Cc1c(C)c2cc(Cl)c(OCC(=O)Nc3ccccn3)cc2oc1=O	1	nt	nt	nt	-7	nt	nt	nt	nt
O=C(C1=C(O)C(=O)N(CC2CCCO2)C1c1cccc(O)c1)c1ccco1 (stereo unspecified)	0	-3	-3	5	nt	9	nt	nt	nt
CC1CC(C)CN(C(=O)COC(=O)CN2C(=O)c3ccccc3C2=O)C1 (stereo unspecified)	-2	2	nt	-2	-7	16	nt	nt	nt
Nc1nc(-c2ccc(Cl)cc2)c(N=Nc2ccc(S(=O)(=O)N3CCOCC3)cc2)s1	-2	16	65*	-20	nt	-13	33	0.73	nt
Cc1c(O)ccc(/C=N/Nc2nc(-c3cccnc3)nc3ccccc23)c1O	0	-46	52*	-3	69*	-62	81*	11*	nt
CCOc1ccc(CC(=O)Nc2ccc(NC(=O)c3ccco3)cc2)cc1OCC	0	8	57*	nt	13	nt	98*	-0.086	9
COc1ccc(OC)c(NC(=O)c2cc3oc4ccccc4c3cc2O)c1	0	-3	108*	-5	nt	11	18	0.11	nt
CCOc1ccc(CCNC(=O)CCCn2c(=O)c3cccn3c3cccnc32)cc1OCC	0	0	69*	4	nt	-22	88*	-1	4
NC(=O)c1cc([N+](=O)[O-])c(Cl)cc1NCc1cccnc1	1	12	nt	-9	21	1	nt	nt	nt
SMILES	hiPSC survival	Gli-Sufu block	Lipid droplet	Jurkat NFkB inh	TAG inh	697 NFkB inh	Hep lipid conf	AML12 cytotox	AML12 tox conf
O=C(Nc1ccc(Br)cc1)c1cccc(OC(=S)N2CCOCC2)c1	0	15	54*	-1	nt	-16	89*	0.81	20
O=C(CSc1cccc[n+]1[O-])Nc1ccc2c(c1)OCO2	0	8	-4	6	-3	11	nt	nt	nt
Cc1cc(N2CCN(C)CC2)n2nc(-c3ccc(Cl)cc3)nc2n1	3	-6	61*	4	nt	10	22	-0.26	nt
Cc1ccc(N2C(=O)c3ccccc3NC2(C(=O)O)c2ccccc2)cc1Cl (stereo unspecified)	1	-3	50*	-68	nt	-72	60	1.4	31
CCOC(=O)C1=C(C)NC(=O)NC1/C=C/c1ccccc1 (stereo unspecified)	-3	-3	62*	25	nt	20	24	-0.43	nt
COCCCN1C(=O)C(CC(=O)NC2CCCC2)CC(C(=O)N(C(C)C)C(C)C)=C1C (stereo unspecified)	2	nt	nt	nt	nt	nt	nt	nt	nt
COCc1nc2ccccc2n1Cc1c(F)cccc1Cl	0	15	3	3	-3	-26	nt	nt	nt
Cc1c(Cl)sn(-c2ccc(Cl)cc2)c1=O	-4	17	59*	43	106	8	-13	11*	nt
COc1ccc(NC(=O)Cc2c(C)n(C(=O)c3ccc(Cl)cc3)c3ccc(OC)cc23)cc1	-1	20	83*	9	36	-8	98*	0.43	nt
O=C(c1ccc(C(F)(F)F)cc1)N1CCN(c2ccc(N3CCOCC3)nn2)CC1	2	17	nt	-12	-2	-41	nt	nt	nt
CC(Sc1nnc(-c2ccccc2)c(-c2ccccc2)n1)C(=O)N1CCc2ccccc21 (stereo unspecified)	3	-3	57*	-1	nt	3	82*	-0.34	8
O=C(Nc1nc(-c2ccc(-c3ccccc3)cc2)cs1)C1CCCO1 (stereo unspecified)	1	7	61*	-9	35	-38	102*	0.32	9
CCOc1ccc(CCNC(=O)COC(=O)c2cc(=O)[nH]c3ccccc23)cc1OCC	0	-6	nt	17	17	9	nt	nt	nt
